Compounds with a hit are over-represented: about 2.7% of the library has one in this group of screens.
pPAFAH FP inh: pPAFAH enzyme inhibitors, primary screen, biochemical, fluorescence polarization, human | Platelet-activating factor acetylhydrolase (Homo sapiens), Q13093 | recombinant pPAFAH, FP-rhodamine probe fluorescence polarization | inhibition, % at 3.39 µM | actives 1.5% (n = 330,000) | AID 463082, 2010;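 active means inhibition above the mean inhibition across the screen plus 3 SD, cut at about 25% in these data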;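 further: inhibitors block binding of the rhodamine activity-based probe so polarization drops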
RBBP9 inhibitor: human RBBP9 inhibitors, primary screen, biochemical, fluorescence polarization, FP-Rh probe, HTS; actives 0.2% (n = 220,000); recombinant RBBP9; inhibition, % at 7.94 µM; AID 1515, 2009;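 active means inhibition above the campaign mean of all tested compounds plus 3 SD, cut at about 14% in these data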
Target sequence (O75884 whole entry, looked up): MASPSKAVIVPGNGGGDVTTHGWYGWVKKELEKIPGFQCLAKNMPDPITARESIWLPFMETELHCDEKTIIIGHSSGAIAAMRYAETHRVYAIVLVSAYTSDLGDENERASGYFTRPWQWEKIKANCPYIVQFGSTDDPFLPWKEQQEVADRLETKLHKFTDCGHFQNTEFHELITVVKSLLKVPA
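Measured by: FP readout at 525/598 nm; material: recombinant human RBBP9; also added: Serine-hydrolase probe FP-Rh, 375 nM pre-mixing; medium: Tris buffer pH 8.0, NaCl, Pluronic; replication: one well per compound; doses: one concentration, 7.94 µM nominal, 0.794% DMSO; timing: preincubation 30 min plus labeling 45 min at 25 °C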
PAFAH2 inh: PAFAH2 enzyme inhibitors, primary screen, biochemical, fluorescence polarization, human; actives 0.99% (n = 340,000); AID 492956, 2010; Platelet-activating factor acetylhydrolase 2, cytoplasmic (Homo sapiens), Q99487; inhibition, % at 3.39 µM; recombinant PAFAH2, FP-rhodamine activity probe;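 active means inhibition above the mean over all tested compounds plus 3 SD, cut at about 30% in these data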;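 further: inhibitors block probe labeling of enzyme so polarization drops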
PAFAH1B3 inh: PAFAH1B3 enzyme inhibitors, primary screen, biochemical, fluorescence polarization, human | inhibition, % at 3.39 µM | recombinant PAFAH1B3, FP-rhodamine probe | actives 0.28% (n = 340,000);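 active means inhibition above the screen-wide average of all tested compounds plus 3 SD, cut at about 25% in these data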
Target sequence (Q15102 whole entry, looked up): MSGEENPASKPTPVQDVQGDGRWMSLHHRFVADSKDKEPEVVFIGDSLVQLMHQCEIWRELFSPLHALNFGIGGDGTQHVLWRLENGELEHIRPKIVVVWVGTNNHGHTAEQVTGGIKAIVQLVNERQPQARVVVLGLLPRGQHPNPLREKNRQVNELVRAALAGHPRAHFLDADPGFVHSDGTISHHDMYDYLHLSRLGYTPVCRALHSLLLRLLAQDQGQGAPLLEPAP
PAFAH1B2 FP inh: PAFAH1B2 enzyme inhibitors, primary screen, biochemical, fluorescence polarization, human; Platelet-activating factor acetylhydrolase IB subunit alpha2 (Homo sapiens), P68402; recombinant PAFAH1B2, FP-rhodamine activity probe; inhibition, % at 3.39 µM; actives 1.2% (n = 340,000);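 active means inhibition above the mean of all tested compounds plus 3 SD, cut at about 24% in these data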
Target sequence (P68402 whole entry, looked up): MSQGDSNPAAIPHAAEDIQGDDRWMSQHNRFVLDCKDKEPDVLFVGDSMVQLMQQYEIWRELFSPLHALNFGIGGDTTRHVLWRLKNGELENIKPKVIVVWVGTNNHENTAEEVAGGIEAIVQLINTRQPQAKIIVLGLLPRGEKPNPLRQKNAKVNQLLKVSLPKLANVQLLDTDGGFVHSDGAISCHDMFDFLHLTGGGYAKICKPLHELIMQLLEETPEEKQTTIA
PAFAH2 confirm: PAFAH2 enzyme inhibitors, confirmation, biochemical, fluorescence polarization, human; shares compounds with PAFAH2 inh; recombinant PAFAH2, FP-rhodamine activity probe; inhibition, % at 3.39 µM; actives 65% (n = 2,300); AID 493030, 2011;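 active means mean inhibition over three repeats above a set limit taken from the earlier primary screen, cut at about 30% in these data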;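 further: inhibitor blocks binding of rhodamine activity probe so polarization falls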
Numbers stand for hits; i = inactive; nt = no result given.

SMILES	pPAFAH FP inh	RBBP9 inhibitor	PAFAH2 inh	PAFAH1B3 inh	PAFAH1B2 FP inh	PAFAH2 confirm
Cc1ccc(S(=O)(=O)N2CCOCC2)cc1C(=O)OCc1nnc(-c2ccccc2)o1	i	nt	i	i	i	nt
O=C(COC(=O)C1=COCCO1)Nc1cc(Cl)c(Cl)cc1Cl	i	nt	37.9	i	i	33.2
Cc1cccc(NC(=O)COC(=O)c2ccccc2SCC(=O)N2CCCC2)c1	i	nt	88	i	i	74
O=C(COC(=O)C1CC2CCCC(C1)C2=O)NC1CCCCC1 (stereo not given)	i	nt	63	i	i	55
COc1ccc(/C=C(\C#N)C(=O)NCCc2ccccc2)cc1OCc1ccccc1	i	i	i	i	i	nt
CCc1ccc(CN(C)Cc2nc(COc3ccccc3)no2)nc1	i	i	30	i	i	i
CC(C)(C)NC(=O)COC(=O)c1ccc(NC(=O)CC#N)cc1	i	i	67	i	i	53
Cc1ccc(NC(=O)COC(=O)c2ccc(-n3nc(C)cc3C)cc2)c(F)c1	i	nt	42	i	i	43
O=c1oc(-c2ccco2)nc2c1cnn2-c1ccccc1	i	i	85	i	i	59
COC(=O)Cc1csc(Nc2ccc(Cl)cc2)n1	i	i	i	i	i	nt
O=C(Cc1ccc(S(=O)(=O)N2CCOCC2)s1)N1CCN(S(=O)(=O)c2ccccc2[N+](=O)[O-])CC1	nt	nt	i	i	i	nt
Cc1ccccc1CS(=O)(=O)Cc1ccc(C(=O)NC2CCCC2)o1	i	nt	i	i	i	nt
CCOc1ccc(/C=N/OC(C)C(=O)NCc2ccc3c(c2)OCO3)cc1 (stereo not given)	i	i	i	i	i	nt
O=c1c2oc3ccccc3c2ncn1Cc1ccc(F)cc1	i	i	i	i	i	nt
O=C(Cc1cccc2ccccc12)Nc1ccc(Br)cc1C(=O)O	i	nt	36.2	i	i	i
Cc1ccccc1N=Nc1c(O)n(C)c2ccccc12	i	nt	i	i	i	nt
O=C(CCN1C(=O)c2ccccc2S1(=O)=O)Nc1ccc(Cl)cc1	nt	nt	i	i	i	nt
Cc1ccc(NC(=O)c2ccc(Cl)c(N3C(=O)CCC3=O)c2)cc1	i	nt	i	i	i	nt
CCc1ccccc1NC(=O)COC(=O)c1cccs1	i	nt	79.9	i	i	76.2
Cc1ccc(C(=O)OCc2nnc(-c3ccc(Br)cc3)o2)cc1	i	i	72.4	i	i	58.4
Cn1nc(C(F)(F)F)cc1-c1ccc(S(N)(=O)=O)s1	i	i	i	i	i	nt
COc1cccc(NC(=O)COC(=O)C2CC(=O)N(c3ccc(C)cc3)C2)c1 (stereo not given)	i	nt	i	i	i	nt
COc1ccc(NC(=O)c2n[nH]c(=O)c3ccccc23)cc1S(=O)(=O)N1CCCCC1	i	i	i	i	i	nt
CCCn1c(C)cc(/C=C(\C#N)C(=O)OCC(=O)Nc2cccc(OC)c2)c1C	i	i	53.6	i	i	59.5
CN(C(=O)COC(=O)c1ccc2c(c1)OCO2)C1CCS(=O)(=O)C1 (stereo not given)	i	i	i	i	i	nt
SMILES	pPAFAH FP inh	RBBP9 inhibitor	PAFAH2 inh	PAFAH1B3 inh	PAFAH1B2 FP inh	PAFAH2 confirm
CCC1Oc2ccc(C)cc2N(CC(=O)NCCN2CCOCC2)C1=O (stereo not given)	i	nt	i	i	i	nt
C=CCOc1ccc(/C=C/C(=O)OCC(=O)NCC2CCCCC2)cc1	i	nt	68.0	i	i	66.2
CCOC(=O)C1=C(C)N(C[C@@H]2CC[C@@H](Cc3ccc(-c4ccccc4)cc3)O2)C(=O)NC1c1ccc(C(F)(F)F)cc1 (stereo not given in full)	i	nt	i	i	i	nt
O=c1cc(-c2ccccc2)nc2cc(-c3ccc(F)cc3)[nH]n12	i	nt	64.0	i	i	i
NCCCCCNC(=O)c1nc[nH]c1C(=O)NCC(=O)OCc1ccccc1	i	nt	i	i	i	nt
Cc1cc(C)cc(NC(=O)COC(=O)c2ccc3c(c2)OCCO3)c1	i	nt	71.9	i	i	76.8
O=C(O)c1cc(-c2ccc(/C=C3\NC(=O)N(c4ccccc4)C3=O)o2)ccc1Cl	i	i	i	i	i	nt
N/C(Cc1cccc2ccccc12)=N\OC(=O)c1ccc(Br)o1	nt	i	nt	nt	nt	nt
COCCOC1CCN(Cc2cn(Cc3ccccc3)nc2-c2cc3ccccc3o2)CC1	i	i	i	i	i	nt
COc1ccc(C(=O)OCC(=O)Nc2ccc(Cl)cn2)cc1	i	i	56.2	i	i	53.7
O=C(COC(=O)c1ccc2c(c1)OCO2)Nc1ccccc1F	i	nt	54	i	i	49
O=C(COC(=O)c1ccc(CO)cc1)NCc1cccs1	i	i	43	i	i	35
COc1cccc2sc(Nc3nnc(-c4ccc(F)cc4)o3)nc12	i	i	64.8	i	i	i
CCC(C)C1/C=C\CC(NC(=O)OCC2c3ccccc3-c3ccccc32)CC(=O)N1Cc1ccccc1 (stereo not given)	i	nt	i	i	i	nt
O=C(CCN1C(=O)/C(=C/c2ccc(F)cc2)SC1=S)Nc1cc([N+](=O)[O-])ccc1O	i	nt	64.9	i	i	69.3
O=C(COC(=O)c1ccccc1SCC(=O)N1CCCC1)Nc1ccc(OC(F)F)cc1	i	nt	73	i	i	76
CCN(CC)S(=O)(=O)c1ccc2c(c1)nc(CCC(=O)Nc1ccc3c(c1)OCO3)n2C	i	i	i	i	i	nt
Cc1ccc(/C=C/C(=O)OCC(=O)NC(C)c2ccccc2)o1 (stereo not given)	i	nt	54.1	i	i	37.8
O=C1CCCC2=C1C(c1cccc(O)c1)C1=C(N2)c2ccccc2C1=O (stereo not given)	i	i	29.7	i	i	i
O=C(OCc1nnc(-c2ccccc2)o1)c1cccc(-n2cnnn2)c1	i	nt	46.8	i	i	39.7
CN(C)S(=O)(=O)c1cc(NC(=O)COC(=O)/C=C/c2ccco2)ccc1Cl	i	i	58	i	i	70
N/C(=N\OC(=O)c1ccc2c(c1)OCO2)c1cccc(Br)c1	i	i	55	i	i	49
CCN(CC)S(=O)(=O)c1ccc2c(c1)nc(CCC(=O)OCC(=O)Nc1c(F)cccc1F)n2C	i	i	49	i	i	46
COc1ccc(/C=C/C(=O)OCC(=O)Nc2c(C)cccc2C)cc1	i	i	63.2	i	i	65.2
CCOC(=O)c1cnc(SCc2cccc(C)c2)nc1N	i	i	i	i	i	nt
Nc1ccc(C(=O)OCc2nc3ccccc3[nH]2)cc1	i	i	87.5	i	i	78.7
O=C(COC(=O)/C=C/c1ccccc1)Nc1cc(C(F)(F)F)ccc1N1CCOCC1	i	i	56	i	i	57
